Test [1] addresses T1, Diacylglycerol lipase-alpha (Homo sapiens, UniProt Q9Y4D2).
T1 sequence (Q9Y4D2 whole entry): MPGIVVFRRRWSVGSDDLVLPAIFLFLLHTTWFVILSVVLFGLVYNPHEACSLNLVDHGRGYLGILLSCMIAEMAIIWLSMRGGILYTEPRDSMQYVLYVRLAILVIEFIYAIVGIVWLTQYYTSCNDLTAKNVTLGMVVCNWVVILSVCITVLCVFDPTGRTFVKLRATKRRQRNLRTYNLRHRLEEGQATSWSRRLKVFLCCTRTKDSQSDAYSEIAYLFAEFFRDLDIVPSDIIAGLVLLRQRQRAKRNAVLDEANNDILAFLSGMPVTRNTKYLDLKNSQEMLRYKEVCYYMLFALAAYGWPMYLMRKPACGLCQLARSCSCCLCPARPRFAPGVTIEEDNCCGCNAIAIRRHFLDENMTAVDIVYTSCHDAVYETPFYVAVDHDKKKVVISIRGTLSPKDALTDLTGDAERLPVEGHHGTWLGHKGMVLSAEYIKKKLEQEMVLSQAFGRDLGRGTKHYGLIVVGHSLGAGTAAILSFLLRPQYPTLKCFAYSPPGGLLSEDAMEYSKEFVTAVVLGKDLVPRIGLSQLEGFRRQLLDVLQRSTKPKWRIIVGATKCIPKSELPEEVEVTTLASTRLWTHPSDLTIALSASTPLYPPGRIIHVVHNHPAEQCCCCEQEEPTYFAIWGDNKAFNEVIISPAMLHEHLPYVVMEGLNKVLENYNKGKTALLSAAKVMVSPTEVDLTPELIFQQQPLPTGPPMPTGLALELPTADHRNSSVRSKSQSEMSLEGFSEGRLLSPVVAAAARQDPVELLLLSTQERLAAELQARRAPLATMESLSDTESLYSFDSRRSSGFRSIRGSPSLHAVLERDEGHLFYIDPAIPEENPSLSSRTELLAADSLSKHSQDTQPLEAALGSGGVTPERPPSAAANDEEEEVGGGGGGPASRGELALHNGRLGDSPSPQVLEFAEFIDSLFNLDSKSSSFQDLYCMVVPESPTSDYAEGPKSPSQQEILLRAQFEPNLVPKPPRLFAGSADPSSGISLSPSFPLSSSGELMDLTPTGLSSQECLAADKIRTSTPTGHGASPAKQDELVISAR
As to the kind of experiment: Inhibition of human recombinant DAGL-alpha-mediated sn-1-[14C]oleoyl-2-arachidonoyl-glycerol hydrolysis to 2-AG overexpressed in african green monkey COS7 cell membrane by scintillation counting. The class given is cell membranes, COS-7.

Test [2] can be described thus: Inhibition of MAGL-mediated [14C]2-arachidonoyl glycerol hydrolysis to [3H]arachidonic acid in african green monkey COS cell cytosolic fraction by scintillation counting. The class given is cell-based, Chlorocebus aethiops. The settings on record: in the assay text read “[3H]2-arachidonoyl glycerol” for “[14C]2-arachidonoyl glycerol”. The method in brief: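 The 10000g cytosolic fraction of COS-7 cells, taken as the MAGL source, was incubated with 2-[3H]arachidonoylglycerol (1.0 mCi/mmol, 25 µM) in 50 mM Tris-HCl, pH 7.0, for 20 min at 37 °C. Products were separated by TLC. [3H]arachidonic acid was quantified by scintillation counting as the measure of activity.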

For a further test, the target named is Cannabinoid receptor 1 (Homo sapiens, UniProt P21554). As to the kind of experiment: Displacement of [3H]CP-55940 from human recombinant CB1 receptor expressed in HEK293 cells by scintillation counting. The class given is cell-based. In general terms: Displacement assays read how much labelled ligand stays bound in the presence of the test substance.
The target in another test is Cannabinoid receptor 2 (Homo sapiens, UniProt P34972). Put plainly: Displacement of [3H]CP-55940 from human recombinant CB2 receptor expressed in HEK293 cells by scintillation counting. The class given is cell-based.
Test [3] concerns the target T2, Fatty-acid amide hydrolase 1 (Rattus norvegicus, UniProt P97612).
T2 sequence (P97612 whole entry): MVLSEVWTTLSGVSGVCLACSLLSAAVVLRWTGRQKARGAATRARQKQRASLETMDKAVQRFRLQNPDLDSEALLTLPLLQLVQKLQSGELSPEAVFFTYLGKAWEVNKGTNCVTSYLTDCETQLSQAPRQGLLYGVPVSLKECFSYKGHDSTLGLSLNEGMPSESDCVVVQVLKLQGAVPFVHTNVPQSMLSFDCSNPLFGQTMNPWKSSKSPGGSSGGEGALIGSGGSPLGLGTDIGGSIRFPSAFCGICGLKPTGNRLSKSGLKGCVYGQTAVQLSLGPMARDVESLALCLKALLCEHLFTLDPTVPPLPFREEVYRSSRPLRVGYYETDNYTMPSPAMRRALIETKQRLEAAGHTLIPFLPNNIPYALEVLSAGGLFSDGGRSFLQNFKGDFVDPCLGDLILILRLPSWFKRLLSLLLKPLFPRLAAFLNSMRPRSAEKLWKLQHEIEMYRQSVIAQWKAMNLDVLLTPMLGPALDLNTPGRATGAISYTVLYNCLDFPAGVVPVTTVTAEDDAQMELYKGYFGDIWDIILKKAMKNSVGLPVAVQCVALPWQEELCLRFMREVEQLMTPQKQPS
As to the kind of experiment: Inhibition of FAAH-mediated [14C]anandamide hydrolysis in rat brain membrane. The class given is cell membranes. Summed up: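 The mixture was extracted with 2 volumes of CHCl3/CH3OH 1/1. [14C]ethanolamine in the aqueous phase was measured by scintillation counting.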

Test [4] is described as follows: Selectivity ratio of IC50 for african green monkey MAGL over IC50 for human recombinant DAGLalpha.
Test [5] can be described thus: Selectivity ratio of IC50 for african green monkey MAGL over Ki for human recombinant CB1 receptor.
A short description of test [6]: Selectivity ratio of IC50 for african green monkey MAGL over Ki for human recombinant CB2 receptor.
A short description of test [7]: Selectivity ratio of IC50 for african green monkey MAGL over IC50 for rat brain membrane FAAH.
Test [8] is described as follows: Enhancement of ionomycin-induced stimulation of 2-AG biosynthesis in mouse N18TG2 cells at 1.5 uM. The class given is functional. Summed up: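 Confluent mouse N18TG2 neuroblastoma cells attached to dishes were incubated for 20 min at 37 °C in medium containing 3 µM ionomycin, with vehicle or test compound. The reaction was stopped with ice-cold methanol and lipids were extracted three times with CHCl₃. Lyophilized lipids were assayed for 2-AG by isotope-dilution LC-MS. Values are % change in 2-AG levels versus vehicle (means ± SEM, N = 3).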

The results in this text go back to ChEMBL document CHEMBL1142489, “Tetrahydrolipstatin analogues as modulators of endocannabinoid 2-arachidonoylglycerol metabolism” (J Med Chem, 2008).

Chain of Cannabinoid receptor 1 (P21554 whole entry): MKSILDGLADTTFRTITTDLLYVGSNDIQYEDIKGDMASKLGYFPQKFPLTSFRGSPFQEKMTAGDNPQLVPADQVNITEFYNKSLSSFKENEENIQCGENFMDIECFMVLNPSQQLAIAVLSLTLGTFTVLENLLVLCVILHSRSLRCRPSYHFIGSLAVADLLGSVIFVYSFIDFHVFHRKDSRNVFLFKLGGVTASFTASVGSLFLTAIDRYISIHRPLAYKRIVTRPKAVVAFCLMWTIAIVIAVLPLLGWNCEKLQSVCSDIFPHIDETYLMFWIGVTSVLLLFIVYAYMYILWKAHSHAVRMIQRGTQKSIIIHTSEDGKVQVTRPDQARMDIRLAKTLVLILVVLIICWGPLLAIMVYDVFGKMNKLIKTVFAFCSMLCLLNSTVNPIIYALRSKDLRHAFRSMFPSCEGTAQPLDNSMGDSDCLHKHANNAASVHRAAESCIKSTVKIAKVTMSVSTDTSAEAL
Chain of Cannabinoid receptor 2 (P34972 whole entry): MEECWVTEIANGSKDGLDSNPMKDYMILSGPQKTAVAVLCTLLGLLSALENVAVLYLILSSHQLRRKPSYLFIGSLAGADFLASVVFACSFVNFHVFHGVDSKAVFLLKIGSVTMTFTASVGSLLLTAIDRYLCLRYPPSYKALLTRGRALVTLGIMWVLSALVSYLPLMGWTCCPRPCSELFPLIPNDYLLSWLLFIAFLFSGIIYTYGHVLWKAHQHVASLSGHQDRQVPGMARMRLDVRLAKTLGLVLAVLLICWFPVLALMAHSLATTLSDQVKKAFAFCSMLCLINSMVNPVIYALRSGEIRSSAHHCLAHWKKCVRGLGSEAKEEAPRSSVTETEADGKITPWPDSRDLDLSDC

On to `CCCCCCCCCCC[C@@H](C[C@@H]1OC(=O)[C@H]1CCCCCC)OC(=O)CNC=O`, for which the IC50 – broadly, the midpoint of a concentration-inhibition curve – in test [1] was 2800 nM; in [2], 410 nM; in test [3], 3000 nM. Further, the Ki on Cannabinoid receptor 1 and on Cannabinoid receptor 2 was over 10000 nM in each case. Further, the Ratio IC50 in test [4] and in [7] was 7 each time. Besides, the Ratio in test [5] and in test [6] was 7 throughout. For the same molecule, the Activity in test [8] stood at 55%.
